Source: ChEMBL document CHEMBL3044531, “Quantitative structure-antifungal activity relationships of some benzohydrazides against Botrytis cinerea” (2007)

Experiments:
Format in all cases: functional
Conditions in all cases: 144 h
[1] = test system: Botrytis cinerea; assay: Antifungal activity against Botryotinia fuckeliana assessed as radial growth inhibition at 100 ug/mL measured after 6 days
Method in brief: (§1)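 Radial growth inhibition of B. cinerea on glucose-malt-peptone agar (61 g/L, pH 6.5-7.0) in 9 cm dishes. Compound in acetone added to the medium at final 50-200 μg/mL, with equal acetone in the controls. A 5 mm mycelial disc from an actively growing culture was placed centrally. Growth was followed for 6 days; % inhibition from mean colony diameter versus untreated control. Triplicate, repeated at least three times.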

[2] = test system: Botrytis cinerea; assay: Antifungal activity against Botryotinia fuckeliana assessed as radial growth inhibition at 50 ug/mL measured after 6 days; method in brief: as §1
[3] = test system: Botrytis cinerea; assay: Antifungal activity against Botryotinia fuckeliana assessed as radial growth inhibition at 200 ug/mL measured after 6 days; method in brief: as §1

| SMILES | inhibition at 100 µg/mL [1] [%] | inhibition at 50 µg/mL [2] [%] | inhibition at 200 µg/mL [3] [%] |
| --- | --- | --- | --- |
| CN(C)NC(=O)c1ccccc1F | 22 | 12 | 32 |
| O=C(NN1CCCCC1)c1ccccc1Cl | 40 | 36 | 57 |
| Cc1ccccc1C(=O)NN(Cc1ccccc1)Cc1ccccc1 | 55 | 48 | 88 |
| O=C(NN(Cc1ccccc1)Cc1ccccc1)c1ccccc1Cl | 42 | 31 | 86 |
| CN(C)NC(=O)c1ccccc1 [N',N'-DIMETHYLBENZOHYDRAZIDE] | 45 | 24 | 51 |
| O=C(NN1Cc2ccccc2C1)c1ccccc1F | 50 | 42 | 91 |
| O=C(NN1CCCCC1)c1ccccc1I | 42 | 33 | 46 |
| O=C(NN(Cc1ccccc1)Cc1ccccc1)c1ccccc1I | 50 | 27 | 82 |
| O=C(NN1CCCCC1)c1ccccc1 [N-PIPERIDINOBENZAMIDE] | 43 | 37 | 45 |
| CN(C)NC(=O)c1ccccc1I | 28 | 19 | 33 |
| CN(C)NC(=O)c1ccccc1Cl | 0 | 0 | 33 |
| O=C(NN1CCCCC1)c1ccccc1F | 51 | 46 | 51 |
| COc1ccccc1C(=O)NN1CCCCC1 | 47 | 38 | 51 |
| O=C(NN(Cc1ccccc1)Cc1ccccc1)c1ccccc1 [N',N'-DIBENZYLBENZOHYDRAZIDE] | 42 | 10 | 44 |
